Compound activity (PubChem BioAssay)
Most compounds without a hit are left out; they make up all but 2.8% or so of the library.
ARFGAP1 inhibitor: inhibits rat ARF GTPase activating protein 1 | Q62848 | Arfgap1-stimulated ARF1 GTP hydrolysis, GDP FP detection | inhibition, % at 16.5 µM | hit rate 0.26% among 360,000 | AID 651572;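 active = inhibition above a per-plate limit, mean inhibition of low control wells plus 3 SD, cut at about 25% in these data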;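 note: 0% = DMSO wells with enzyme and 100% = wells lacking Arfgap1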
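Material: rat Arfgap1 catalytic domain, aa 1-136; also added: human ARF1(Δ1-17)-GTP substrate; compound dosing: one concentration, 16.5 µM, DMSO 1.26%; incubation: GTP hydrolysis reaction 2 h at 25 °C; measured by: Tracer-displacement fluorescence polarization with EDTA stop, 620/688 nm; evaluation: % inhibition from polarization; repeats: one replicate per compound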
PAFAH1B3 FP inh: PAFAH1B3 (human) inhibition; Q15102; recombinant PAFAH1B3, FP-rhodamine probe, fluorescence polarization; inhibition, % at 3.39 µM; hit rate 0.28% among 340,000; AID 492972;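 active = inhibition above the screen-wide average of all tested compounds plus 3 SD, cut at about 25% in these data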;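 note: 0% = enzyme with DMSO only and 100% = wells lacking PAFAH1B3 protein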
Target sequence (Q15102 whole entry, looked up): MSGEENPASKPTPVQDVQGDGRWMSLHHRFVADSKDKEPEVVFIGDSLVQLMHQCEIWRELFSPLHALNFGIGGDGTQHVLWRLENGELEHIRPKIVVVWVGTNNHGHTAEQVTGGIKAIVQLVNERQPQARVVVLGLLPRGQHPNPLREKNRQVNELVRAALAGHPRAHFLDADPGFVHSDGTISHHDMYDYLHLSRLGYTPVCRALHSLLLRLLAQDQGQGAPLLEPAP
PAFAH2 FP inh: PAFAH2 (human) inhibition | Q99487 | recombinant PAFAH2, FP-rhodamine activity probe, fluorescence polarization | inhibition, % at 3.39 µM | hit rate 0.99% among 340,000 | AID 492956;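 active = inhibition above the mean over all tested compounds plus 3 SD, cut at about 30% in these data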;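 note: inhibitors block probe labeling of enzyme so polarization drops; 0% = enzyme with DMSO and 100% = wells lacking PAFAH2 protein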
ASAP1 GAP inh: blocks human ASAP1-stimulated Arf1 GTP hydrolysis | inhibition, % at 16.5 µM | Q9ULH1 | hit rate 0.19% among 360,000 | GDP FP detection; in the data active = inhibition above about 25%;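 note: 0% = vehicle with enzyme and substrate and 100% = no enzyme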
Target sequence (Q9ULH1 325-724 limits assumed): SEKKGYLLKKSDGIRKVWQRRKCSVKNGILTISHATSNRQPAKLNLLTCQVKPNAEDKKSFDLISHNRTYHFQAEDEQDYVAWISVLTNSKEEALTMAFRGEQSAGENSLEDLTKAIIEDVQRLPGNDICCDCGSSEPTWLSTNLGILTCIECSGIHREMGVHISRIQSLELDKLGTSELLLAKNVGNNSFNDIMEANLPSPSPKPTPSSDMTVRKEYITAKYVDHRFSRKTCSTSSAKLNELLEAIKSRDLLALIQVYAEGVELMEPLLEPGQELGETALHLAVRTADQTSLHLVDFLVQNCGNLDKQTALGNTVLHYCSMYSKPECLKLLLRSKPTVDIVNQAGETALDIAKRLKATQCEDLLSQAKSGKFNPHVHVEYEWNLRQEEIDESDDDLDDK
PAFAH1B2 inh: PAFAH1B2 (human) inhibition | recombinant PAFAH1B2, FP-rhodamine activity probe, fluorescence polarization | AID 492953 | hit rate 1.2% among 340,000 | inhibition, % at 3.39 µM;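 active = inhibition above the mean of all tested compounds plus 3 SD, cut at about 24% in these data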;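 note: 0% = enzyme with DMSO and 100% = wells lacking PAFAH1B2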
pPAFAH inh: inhibitors of human plasma PAF acetylhydrolase (pPAFAH). recombinant pPAFAH, FP-rhodamine probe fluorescence polarization. inhibition, % at 3.39 µM. hit rate 1.5% among 330,000;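 active = inhibition above the mean inhibition across the screen plus 3 SD, cut at about 25% in these data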;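 note: inhibitors block binding of the rhodamine activity-based probe so polarization drops; 0% = enzyme with DMSO and 100% = wells lacking pPAFAH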
* marks the source's active call; other numbers are inactive results.

Results for Cc1ccc(CSc2nnc(NC(=O)C3COc4ccccc4O3)s2)cc1 (stereo unspecified) ?
ARFGAP1 inhibitor: 5; PAFAH1B3 FP inh: 12; PAFAH2 FP inh: 10; ASAP1 GAP inh: 6; PAFAH1B2 inh: 31*; pPAFAH inh: 6

What do the screens show for `CCC(C)(C)C1CCc2[nH]nc(C(=O)NCCNC(=O)OC(C)(C)C)c2C1` (stereo unspecified)?
ARFGAP1 inhibitor: 13; PAFAH1B3 FP inh: 2; PAFAH2 FP inh: 4; ASAP1 GAP inh: -2; PAFAH1B2 inh: 28*; pPAFAH inh: 5

Results for O=c1c(C(c2ccc(Cl)cc2)c2c(O)nc3n(c2=O)CCS3)c(O)nc2n1CCS2 ?
ARFGAP1 inhibitor: -15; PAFAH1B3 FP inh: -2; PAFAH2 FP inh: 8; ASAP1 GAP inh: 4; PAFAH1B2 inh: -2; pPAFAH inh: 5

What do the screens show for `CCCCN(Cc1ccco1)S(=O)(=O)c1csc(C(N)=O)c1`?
ARFGAP1 inhibitor: 4; PAFAH1B3 FP inh: 2; PAFAH2 FP inh: -4; ASAP1 GAP inh: 2; PAFAH1B2 inh: 8; pPAFAH inh: 2

Results for CCC[C@H]1NC(=O)[C@H](C)N(C)C(=O)C(C)(C)C(=O)C(C)NC(=O)[C@H](Cc2ccc(OC)cc2)N(C)C(=O)[C@H](C(C)C)N(C)C(=O)CNC(=O)[C@H](CC(C)C)N(C)C(=O)CNC(=O)[C@H]([C@@H](C)CC)OC(=O)[C@H]1C (stereo partly specified) ?
pPAFAH inh: 5

How did COCCN(C(=O)c1ccc(OCC(C)C)cc1)c1c(N)n(Cc2ccccc2)c(=O)[nH]c1=O do in these assays?
ARFGAP1 inhibitor: 8; PAFAH1B3 FP inh: -10; PAFAH2 FP inh: -14; ASAP1 GAP inh: -10; PAFAH1B2 inh: 0; pPAFAH inh: 31*

How did Cc1ccccc1-c1nc2sc(-c3ccccc3)cc2c(=O)o1 do in these assays?
ARFGAP1 inhibitor: 5; PAFAH1B3 FP inh: -3; PAFAH2 FP inh: 66*; ASAP1 GAP inh: -10; PAFAH1B2 inh: 0; pPAFAH inh: 10

Results for c1ccc(CNc2nc(CN3CCOCC3)nc3scc(-c4ccccc4)c23)cc1 ?
ARFGAP1 inhibitor: -7; PAFAH1B3 FP inh: 1; PAFAH2 FP inh: 0; ASAP1 GAP inh: -9; PAFAH1B2 inh: 4; pPAFAH inh: 34*

Results for Cc1cc(C)n(CCNc2nc3nonc3nc2N2CCCCC2)n1 ?
ARFGAP1 inhibitor: -4; PAFAH1B3 FP inh: 0; PAFAH2 FP inh: -1; ASAP1 GAP inh: -9; PAFAH1B2 inh: 5; pPAFAH inh: 28*

How did O=Cc1ccc(N2N=C(c3ccccc3)CC2c2ccccc2)cc1 (stereo unspecified) do in these assays?
ARFGAP1 inhibitor: 1; PAFAH1B3 FP inh: 17; PAFAH2 FP inh: 21; ASAP1 GAP inh: 12; PAFAH1B2 inh: 12; pPAFAH inh: 30*

How did CCOc1ccc(OCCSc2nc3ccccc3c(=O)[nH]2)cc1 do in these assays?
ARFGAP1 inhibitor: -18; PAFAH1B3 FP inh: -6; PAFAH2 FP inh: 3; ASAP1 GAP inh: -12; PAFAH1B2 inh: 31*; pPAFAH inh: 3

What do the screens show for `C(#Cc1ccccc1)C[N+]1(CC#Cc2ccccc2)CCCC1`?
ARFGAP1 inhibitor: 0; PAFAH1B3 FP inh: -3; PAFAH2 FP inh: 3; ASAP1 GAP inh: 1; PAFAH1B2 inh: -3; pPAFAH inh: 5

How did Cc1cc(C(=O)CSc2cccc[n+]2[O-])c(C)n1-c1ccc(OC(F)F)cc1 do in these assays?
ARFGAP1 inhibitor: -4; PAFAH1B3 FP inh: 5; PAFAH2 FP inh: 5; ASAP1 GAP inh: 8; PAFAH1B2 inh: 2; pPAFAH inh: 31*

What do the screens show for `CCCS(=O)(=O)NC(=O)C1(C)CCCN(C(=O)c2cccnc2Oc2ccccc2)C1` (stereo unspecified)?
ARFGAP1 inhibitor: -13; ASAP1 GAP inh: -5

What do the screens show for `O=C(COC(=O)c1ccc(-c2ccccc2)cc1)Nc1ccccc1-c1ccccc1`?
ARFGAP1 inhibitor: 2; PAFAH1B3 FP inh: 3; PAFAH2 FP inh: 12; ASAP1 GAP inh: 0; PAFAH1B2 inh: 1; pPAFAH inh: 2

Results for CCCn1nnc(NC(=O)Cc2ccc(Cl)cc2)n1 ?
ARFGAP1 inhibitor: -14; PAFAH1B3 FP inh: 7; PAFAH2 FP inh: 2; ASAP1 GAP inh: -22; PAFAH1B2 inh: 27*; pPAFAH inh: 1

Results for CSCC[C@H](NC(=O)N1CCn2c1nc1ccccc12)C(=O)NCc1ccc(C)cc1 ?
ARFGAP1 inhibitor: 7; PAFAH1B3 FP inh: 2; PAFAH2 FP inh: -1; ASAP1 GAP inh: -2; PAFAH1B2 inh: 2; pPAFAH inh: 8

What do the screens show for `CCCC[C@@H]1C=C(C(=O)O)[C@H](c2ccc(Cl)cc2)N1S(=O)(=O)c1ccc(C)cc1`?
ARFGAP1 inhibitor: -1; PAFAH1B3 FP inh: 5; PAFAH2 FP inh: 9; ASAP1 GAP inh: 1; PAFAH1B2 inh: 28*; pPAFAH inh: -1

What do the screens show for `CCCc1cc(=O)oc2cc(C)cc(OCC(=O)NC(Cc3ccc(Cl)cc3)C(=O)O)c12` (stereo unspecified)?
ARFGAP1 inhibitor: 10; PAFAH1B3 FP inh: 3; PAFAH2 FP inh: -7; ASAP1 GAP inh: -1; PAFAH1B2 inh: 27*; pPAFAH inh: 6

What do the screens show for `CC(C)[C@H](N)c1nnc(SCc2ccc(Cl)cc2)o1`?
ARFGAP1 inhibitor: 18; PAFAH1B3 FP inh: 6; PAFAH2 FP inh: -6; ASAP1 GAP inh: 2; PAFAH1B2 inh: 34*; pPAFAH inh: -1

Results for CSc1cccc(NC(=O)C2CCCN(S(C)(=O)=O)C2)c1 (stereo unspecified) ?
ARFGAP1 inhibitor: 0; ASAP1 GAP inh: -1

What do the screens show for `Cc1ccc(S(=O)(=O)C[C@@H]2OC3CCCCC3N2S(=O)(=O)c2ccc(C)cc2)cc1` (stereo partly specified)?
ARFGAP1 inhibitor: -16; ASAP1 GAP inh: -9

How did CNC(=O)C[C@H]1C(=O)N(CCc2ccccc2)C[C@@H]1CSC do in these assays?
ARFGAP1 inhibitor: 0; ASAP1 GAP inh: 10

How did CCC(=Cc1ccccc1OC)c1ccncc1 do in these assays?
ARFGAP1 inhibitor: -5; PAFAH1B3 FP inh: 7; PAFAH2 FP inh: -1; ASAP1 GAP inh: 4; PAFAH1B2 inh: -1

Results for O=C(CN1CCN(C(=O)CNC(=O)c2ccc(N3CCCC3=O)cc2)CC1)Nc1cccc(F)c1 ?
ARFGAP1 inhibitor: 7; ASAP1 GAP inh: -1

How did CC(=NNC(=O)c1ccncc1)c1ccc(Cl)cc1Cl do in these assays?
ARFGAP1 inhibitor: -8; PAFAH1B3 FP inh: 8; PAFAH2 FP inh: 8; ASAP1 GAP inh: -4; PAFAH1B2 inh: 3

Results for C[C@H](CO)N1C[C@H](C)[C@@H](CN(C)Cc2ccccc2)Oc2c(NS(=O)(=O)c3ccc(F)cc3)cccc2C1=O ?
ARFGAP1 inhibitor: -11; PAFAH1B3 FP inh: 7; PAFAH2 FP inh: 5; ASAP1 GAP inh: -4; PAFAH1B2 inh: -3; pPAFAH inh: 2

What do the screens show for `C[C@H]1COc2cc(N3CCCC3)ccc2S(=O)(=O)N1`?
ARFGAP1 inhibitor: 14; ASAP1 GAP inh: 6
